Measurements from PubChem BioAssay AID540312 (Sanford-Burnham Center for Chemical Genomics, 2011).
Active and inactive are the calls of the source.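 The calls were made as follows: active = mean EC50 of 20 µM or lower; inactive = the rest.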

What follows are compounds tested against CHO-CHOP luciferase reporter, UPR activation, luminescence (assay: PERK-eIF2a-CHOP apoptotic UPR arm activators, SAR follow-up, CHO-CHOP cells, luminescence (AID 540312)).
Summary of the method: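 System: CHO-CHOP luciferase reporter cell line. Doses: compound dose-response series, final DMSO at most 1%. Detection: luminescence of luciferase reporter using Steady-Glo reagent. Schedule: 16–18 h cell rest, then 6 h compound treatment, 37 °C. Controls: tunicamycin 10 µg/mL as maximal activation, DMSO alone as baseline. Buffer or medium: F12 medium, 10% FBS.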

Structure (SMILES)	EC50
O=C(Nc1ccc(S(=O)(=O)N2CCC(O)CC2)cc1)c1ccc([N+](=O)[O-])o1	2.02 µM
O=C(Nc1ccc(S(=O)(=O)C2CCCCC2)cc1)c1ccc([N+](=O)[O-])o1	0.676 µM
O=C(Nc1ccc(S(=O)(=O)N2CCOCC2)cc1)c1ccccc1	> 80 µM (inactive)
O=C(Nc1ccc(S(=O)(=O)N2CCOCC2)cc1)c1ccc([N+](=O)[O-])o1	2.28 µM
Fc1cc(F)c2nc(NCc3ccccn3)sc2c1	> 80 µM (inactive)
O=C(Nc1ccc(S(=O)(=O)c2ccccc2)cc1)c1ccc([N+](=O)[O-])o1	1.09 µM
O=C(Nc1ccc(S(=O)(=O)N2CCOCC2)cc1)c1ccco1	> 80 µM (inactive)
O=C(Nc1nc2ccccc2s1)c1cccnc1	> 80 µM (inactive)
O=C(Nc1ccc(S(=O)(=O)N2CCOCC2)cc1)c1ccc([N+](=O)[O-])s1	13.5 µM
O=C(Nc1nc2c(Cl)cc(Cl)cc2s1)c1ccccn1	10.6 µM
O=C(Nc1nc2ccccc2s1)c1ccncc1	> 80 µM (inactive)
O=C(Nc1ccc(S(=O)(=O)N2CCCCC2)cc1)c1ccc([N+](=O)[O-])o1	1.75 µM
O=C(Nc1nc2c(F)cccc2s1)c1ccccn1	5.83 µM
O=C(Nc1ccc(S(=O)(=O)N2CCCC2)cc1)c1ccc([N+](=O)[O-])o1	0.742 µM
O=C(Nc1ccc(S(=O)(=O)N2CCOCC2)cc1)c1ccc(Br)o1	> 80 µM (inactive)
O=C(Nc1ccc(S(=O)(=O)N2CCNCC2)cc1)c1ccc([N+](=O)[O-])o1	inactive

Structure (SMILES)	EC50
O=C(Nc1nc2c(F)cc(F)cc2s1)c1cccnc1	> 80 µM (inactive)
O=C(Nc1nc2ccccc2s1)c1ccccn1	> 80 µM (inactive)
CC1(C)CCN(S(=O)(=O)c2ccc(NC(=O)c3ccc([N+](=O)[O-])o3)cc2)CC1	0.494 µM
O=C(Nc1nc2ccc(F)cc2s1)c1ccccn1	12.6 µM
O=C(Nc1nc2c(F)cc(F)cc2s1)c1ccccn1	7.22 µM
O=C(Nc1nc2c(F)cc(F)cc2s1)c1ccccc1	> 80 µM (inactive)
O=C(Nc1ccc(C(=O)N2CCOCC2)cc1)c1ccco1	> 80 µM (inactive)
O=C(Nc1cccc(S(=O)(=O)N2CCOCC2)c1)c1ccco1	> 80 µM (inactive)
Cc1cc(C)c2nc(NC(=O)c3ccccn3)sc2c1	7.56 µM
O=C(Nc1nc2c(F)cc(F)cc2s1)c1ccncc1	> 80 µM (inactive)
Cc1ccc(C(=O)Nc2ccc(S(=O)(=O)N3CCOCC3)cc2)o1	> 80 µM (inactive)
O=C(Nc1ccc(S(=O)(=O)N2CCOCC2)cc1)c1cccs1	> 80 µM (inactive)
CC1CN(S(=O)(=O)c2ccc(NC(=O)c3ccco3)cc2)CC(C)O1 (stereo unspecified)	> 80 µM (inactive)
O=C(Nc1ccc(S(=O)(=O)N2CCOCC2)cc1)c1ccc([N+](=O)[O-])cc1	> 80 µM (inactive)
CC1CCN(S(=O)(=O)c2ccc(NC(=O)c3ccc([N+](=O)[O-])o3)cc2)CC1	0.541 µM
